# Assay results pooled from the literature.
# Protocols differ between the studies behind these lines.
# Cell line: NCI-H460
# Effect on: cell growth or viability
SMILES,technique,concentration,time,measurement,value
O=C(CSc1nc2ccccc2s1)N/N=C/c1ccc(OCC(=O)Nc2ccc(Br)cc2)cc1,MTS,,72 h,IC50,14 µM
CCCCCCCCCCCCCCCCCCOc1ccc(CC(=O)OCC[N+]2(C)CCCC2)cc1,SRB,10 µM,,inhibition,0.31%
COc1ccc(NC(=O)NCc2cn(Cc3ccccc3C)nn2)cc1,CCK-8,50 µM,72 h,viability,106%
CCCCCCCCCCCCCCCCCCOc1ccc(CC(=O)OCC[N+]2(C)CCOCC2)cc1,SRB,10 µM,,inhibition,0.33%
O=C(CSc1nc2ccccc2s1)N/N=C/c1ccc(OCC(=O)Nc2cccc([N+](=O)[O-])c2)cc1,MTS,,72 h,IC50,15.8 µM
COc1cc([C@@H]2c3cc4c(cc3[C@@H](O[C@@H]3O[C@@H]5CO[C@@H](C)O[C@H]5[C@H](O)[C@H]3O)[C@H]3COC(=O)[C@H]23)OCO4)cc(OC)c1O,MTS,,72 h,IC50,0.69 µM
CCCCCCCCCCCCCCCCCCOc1ccccc1CC(=O)OCC[N+]1(C)CCOCC1,SRB,10 µM,,inhibition,30.8%
O=C(Nc1ccc(Cl)cc1)Nc1cccc(-c2cn(Cc3cccc(Br)c3)nn2)c1,CCK-8,50 µM,72 h,viability,88.2%
c1ccc(-c2cc(CNc3cccc4cccnc34)on2)nc1,MTS,,72 h,IC50,> 100 µM
CCCCCCCCCCCCCCCCCCOc1ccccc1CC(=O)OCCC[N+](C)(C)C,SRB,10 µM,,inhibition,19.9%
C[C@H](Nc1ccc2c(c1)OCCn1cc(N3C(=O)OC[C@H]3C(F)F)nc1-2)C(N)=O,ATP luminescence,,5 days,EC50,2.9 µM
COc1ccc(NC(=O)NCc2cn(Cc3ccc(Br)cc3)nn2)cc1,CCK-8,50 µM,72 h,viability,77.1%
FC(F)(F)c1ccc(-c2cc(COc3cc(C(F)(F)F)nc4ccccc34)on2)cc1,MTS,,72 h,IC50,> 100 µM
CCCCCCCCCCCCCCCCCCOc1cccc(CC(=O)OCC[N+](C)(C)C)c1,SRB,10 µM,,inhibition,2.4%
COc1ccc(NC(=O)Nc2cccc(-c3cn(Cc4ccc(Cl)cc4)nn3)c2)cc1,CCK-8,50 µM,72 h,viability,104%
CCCCCCCCCCCCCCCCCCOc1ccccc1CC(=O)OCC[N+]1(C)CCCC1,SRB,10 µM,,inhibition,72.5%
COc1ccc(NC(=O)NCc2cn(Cc3ccc(C)cc3)nn2)cc1,CCK-8,50 µM,72 h,viability,95.5%
N#Cc1ccc(-c2cc(COc3cc(=O)oc4ccccc34)on2)cc1,MTS,,72 h,IC50,> 100 µM
CCCCCCCCCCCCCCCCCCOc1cccc(CC(=O)OCC[N+]2(C)CCCCC2)c1,SRB,10 µM,,inhibition,0.88%
O=c1cc(OCc2cc(-c3ccc(C(F)(F)F)cc3)no2)c2ccccc2o1,MTS,,72 h,IC50,> 100 µM
CCCCCCCCCCCCCCCCCCOc1ccc(CC(=O)OCCC[N+](C)(C)C)cc1,SRB,10 µM,,inhibition,26.7%
c1ccc(-c2cc(CNc3cccc4cccnc34)on2)cc1,MTS,,72 h,IC50,> 100 µM
COc1ccc(NC(=O)Nc2cccc(-c3cn(Cc4ccccc4C)nn3)c2)cc1,CCK-8,50 µM,72 h,viability,80.7%
O=c1cc(OCc2cc(-c3ccc(Cl)cc3Cl)no2)c2ccccc2o1,MTS,,72 h,IC50,> 100 µM
COc1ccc(NC(=O)Nc2ccc(-c3cn(Cc4ccc(C)cc4)nn3)cc2)cc1,CCK-8,50 µM,72 h,viability,83.2%
N#Cc1ccc(-c2cc(COc3cc(C(F)(F)F)nc4ccccc34)on2)cc1,MTS,,72 h,IC50,> 100 µM
COc1ccc(NC(=O)Nc2cccc(-c3cn(Cc4ccc(C)cc4)nn3)c2)cc1,CCK-8,50 µM,72 h,viability,102%
